ChEMBL document CHEMBL4689842, “EUbOPEN Chemogenomics Library wave 1” (2021)

System: HEK-293T
Test: Multiplex assay against HEK293T;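 on Population Tubulin-Different-Phenotype (%): share of the cells with healthy nuclei that show this phenotype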
Assay type: toxicity, cell-based
Conditions: human
In short: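 Imaging took place on a CQ1 microscope at 37°C and 5% CO2 once compound had been added to live cells stained at seeding with Hoechst33342, BioTracker Green Microtubule Cytoskeleton Dye, MitoTracker Red and Annexin V Alexa Fluor 680. CellPathfinder machine-learning gating classed cells as Hoechst high-intensity objects or normal cells, classed normal cells as having healthy, pyknosed or fragmented nuclei, and classed pyknosed cells as mitotic or apoptotic. Tubulin, mitochondrial-mass and membrane-permeability phenotypes are per cents of the healthy-nucleus cells.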

[1] = 12 h, 1 µM, compound concentration 1 uM, replicate 1
[2] = 12 h, 1 µM, compound concentration 1 uM, replicate 2
[3] = 12 h, 10 µM, compound concentration 10 uM, replicate 1
[4] = 12 h, 10 µM, compound concentration 10 uM, replicate 2
[5] = 24 h, 1 µM, compound concentration 1 uM, replicate 1
[6] = 24 h, 1 µM, compound concentration 1 uM, replicate 2
[7] = 24 h, 10 µM, compound concentration 10 uM, replicate 1
[8] = 24 h, 10 µM, compound concentration 10 uM, replicate 2
[9] = 48 h, 1 µM, compound concentration 1 uM, replicate 1
[10] = 48 h, 1 µM, compound concentration 1 uM, replicate 2
[11] = 48 h, 10 µM, compound concentration 10 uM, replicate 1
[12] = 48 h, 10 µM, compound concentration 10 uM, replicate 2

## CNc1nc(NCc2ccc(NS(C)(=O)=O)cc2Cl)cc(-c2ccccn2)n1
[1]
  Population Apoptotic (%): 52%
  Population Fragmented Nuclei (%): 18%
  Population Healthy Nuclei (%): 36%
  Population Hoechst High Intensity Objects (%): 17%
  Population Membrane Permeable-Phenotype (%): 3%
  Population Mitochondria Different-Phenotype (%): 75%
  Population Mitotic Cells (%): 48%
  Population Normal (%): 82%
  Population Pyknosed Nuclei (%): 44%
  Population Tubulin-Different-Phenotype (%): 38%
  Total Cell Count: 203
[2]
  Population Apoptotic (%): 14%
  Population Fragmented Nuclei (%): 6%
  Population Healthy Nuclei (%): 43%
  Population Hoechst High Intensity Objects (%): 2%
  Population Membrane Permeable-Phenotype (%): 6%
  Population Mitochondria Different-Phenotype (%): 18%
  Population Mitotic Cells (%): 85%
  Population Normal (%): 97%
  Population Pyknosed Nuclei (%): 50%
  Population Tubulin-Different-Phenotype (%): 23%
  Total Cell Count: 273
[3]
  Population Apoptotic (%): 60%
  Population Fragmented Nuclei (%): 9%
  Population Healthy Nuclei (%): 25%
  Population Hoechst High Intensity Objects (%): 14%
  Population Mitochondria Different-Phenotype (%): 95%
  Population Mitotic Cells (%): 39%
  Population Normal (%): 85%
  Population Pyknosed Nuclei (%): 65%
  Population Tubulin-Different-Phenotype (%): 92%
  Total Cell Count: 190
[4]
  Population Apoptotic (%): 25%
  Population Fragmented Nuclei (%): 4%
  Population Healthy Nuclei (%): 18%
  Population Hoechst High Intensity Objects (%): 4%
  Population Membrane Permeable-Phenotype (%): 0%
  Population Mitochondria Different-Phenotype (%): 50%
  Population Mitotic Cells (%): 74%
  Population Normal (%): 95%
  Population Pyknosed Nuclei (%): 76%
  Population Tubulin-Different-Phenotype (%): 73%
  Total Cell Count: 189
[5]
  Population Apoptotic (%): 55%
  Population Fragmented Nuclei (%): 16%
  Population Healthy Nuclei (%): 52%
  Population Hoechst High Intensity Objects (%): 18%
  Population Membrane Permeable-Phenotype (%): 0%
  Population Mitochondria Different-Phenotype (%): 50%
  Population Mitotic Cells (%): 45%
  Population Normal (%): 81%
  Population Pyknosed Nuclei (%): 31%
  Population Tubulin-Different-Phenotype (%): 25%
  Total Cell Count: 234
[6]
  Population Apoptotic (%): 16%
  Population Fragmented Nuclei (%): 4%
  Population Healthy Nuclei (%): 57%
  Population Hoechst High Intensity Objects (%): 5%
  Population Membrane Permeable-Phenotype (%): 7%
  Population Mitochondria Different-Phenotype (%): 14%
  Population Mitotic Cells (%): 83%
  Population Normal (%): 94%
  Population Pyknosed Nuclei (%): 37%
  Population Tubulin-Different-Phenotype (%): 31%
  Total Cell Count: 355
[7]
  Population Apoptotic (%): 63%
  Population Fragmented Nuclei (%): 10%
  Population Healthy Nuclei (%): 29%
  Population Hoechst High Intensity Objects (%): 14%
  Population Membrane Permeable-Phenotype (%): 0%
  Population Mitochondria Different-Phenotype (%): 95%
  Population Mitotic Cells (%): 36%
  Population Normal (%): 85%
  Population Pyknosed Nuclei (%): 60%
  Population Tubulin-Different-Phenotype (%): 87%
  Total Cell Count: 193
[8]
  Population Apoptotic (%): 34%
  Population Fragmented Nuclei (%): 3%
  Population Healthy Nuclei (%): 25%
  Population Hoechst High Intensity Objects (%): 6%
  Population Mitochondria Different-Phenotype (%): 88%
  Population Mitotic Cells (%): 65%
  Population Normal (%): 93%
  Population Pyknosed Nuclei (%): 71%
  Population Tubulin-Different-Phenotype (%): 95%
  Total Cell Count: 177
[9]
  Population Apoptotic (%): 47%
  Population Fragmented Nuclei (%): 15%
  Population Healthy Nuclei (%): 64%
  Population Hoechst High Intensity Objects (%): 8%
  Population Membrane Permeable-Phenotype (%): 2%
  Population Mitochondria Different-Phenotype (%): 24%
  Population Mitotic Cells (%): 52%
  Population Normal (%): 91%
  Population Pyknosed Nuclei (%): 19%
  Population Tubulin-Different-Phenotype (%): 18%
  Total Cell Count: 336
[10]
  Population Apoptotic (%): 14%
  Population Fragmented Nuclei (%): 5%
  Population Healthy Nuclei (%): 76%
  Population Hoechst High Intensity Objects (%): 3%
  Population Membrane Permeable-Phenotype (%): 5%
  Population Mitochondria Different-Phenotype (%): 7%
  Population Mitotic Cells (%): 85%
  Population Normal (%): 96%
  Population Pyknosed Nuclei (%): 18%
  Population Tubulin-Different-Phenotype (%): 26%
  Total Cell Count: 601
[11]
  Population Apoptotic (%): 74%
  Population Fragmented Nuclei (%): 15%
  Population Healthy Nuclei (%): 29%
  Population Hoechst High Intensity Objects (%): 16%
  Population Membrane Permeable-Phenotype (%): 2%
  Population Mitochondria Different-Phenotype (%): 85%
  Population Mitotic Cells (%): 25%
  Population Normal (%): 83%
  Population Pyknosed Nuclei (%): 54%
  Population Tubulin-Different-Phenotype (%): 93%
  Total Cell Count: 189
[12]
  Population Apoptotic (%): 61%
  Population Fragmented Nuclei (%): 5%
  Population Healthy Nuclei (%): 26%
  Population Hoechst High Intensity Objects (%): 5%
  Population Membrane Permeable-Phenotype (%): 7%
  Population Mitochondria Different-Phenotype (%): 76%
  Population Mitotic Cells (%): 38%
  Population Normal (%): 94%
  Population Pyknosed Nuclei (%): 67%
  Population Tubulin-Different-Phenotype (%): 82%
  Total Cell Count: 202
